Measured values: ChEMBL document CHEMBL1156924, “Structure-activity relationships of diphenylpiperazine N-type calcium channel inhibitors” (Bioorg Med Chem Lett, 2010)
Converted amounts (≈) assume the structure as drawn.

Tests used:
[1] = Cmax at Sprague-Dawley rat at 10 mg/kg, po; assay type: ADME, organism-based; design: dose 10 mg/kg, route oral; details: in vivo
Summary of the method: (§1)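 Rat plasma PK after a single 10 mg/kg oral dose, with a 2 mg/kg intravenous arm used for comparison. Results are means of 2–3 animals. […] Cmax is the highest observed plasma level and Tmax the time at which it occurs. t1/2 is the terminal elimination half-life.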

[2] = AUC (0 to 24 hrs) at Sprague-Dawley rat at 10 mg/kg, po; assay type: ADME, organism-based; design: time < 24 hr, dose 10 mg/kg, route oral; details: plasma; summary of the method: as §1
[3] = Half life at Sprague-Dawley rat at 2 mg/kg, iv; assay type: ADME, organism-based; design: dose 2 mg/kg, route intravenous; details: in vivo
[4] = molecular target: N-type calcium channel alpha-1b/alpha2delta-1/beta-1b (Homo sapiens, UniProt Q00975); assay: Inhibition of N type calcium channel alpha-1b/alpha-2-delta-1/beta-1b expressed in HEK293 cells at holding potential of -100 mV by whole-cell patch clamp method; assay type: cell-based
Chain of N-type calcium channel alpha-1b/alpha2delta-1/beta-1b (Q00975 whole entry): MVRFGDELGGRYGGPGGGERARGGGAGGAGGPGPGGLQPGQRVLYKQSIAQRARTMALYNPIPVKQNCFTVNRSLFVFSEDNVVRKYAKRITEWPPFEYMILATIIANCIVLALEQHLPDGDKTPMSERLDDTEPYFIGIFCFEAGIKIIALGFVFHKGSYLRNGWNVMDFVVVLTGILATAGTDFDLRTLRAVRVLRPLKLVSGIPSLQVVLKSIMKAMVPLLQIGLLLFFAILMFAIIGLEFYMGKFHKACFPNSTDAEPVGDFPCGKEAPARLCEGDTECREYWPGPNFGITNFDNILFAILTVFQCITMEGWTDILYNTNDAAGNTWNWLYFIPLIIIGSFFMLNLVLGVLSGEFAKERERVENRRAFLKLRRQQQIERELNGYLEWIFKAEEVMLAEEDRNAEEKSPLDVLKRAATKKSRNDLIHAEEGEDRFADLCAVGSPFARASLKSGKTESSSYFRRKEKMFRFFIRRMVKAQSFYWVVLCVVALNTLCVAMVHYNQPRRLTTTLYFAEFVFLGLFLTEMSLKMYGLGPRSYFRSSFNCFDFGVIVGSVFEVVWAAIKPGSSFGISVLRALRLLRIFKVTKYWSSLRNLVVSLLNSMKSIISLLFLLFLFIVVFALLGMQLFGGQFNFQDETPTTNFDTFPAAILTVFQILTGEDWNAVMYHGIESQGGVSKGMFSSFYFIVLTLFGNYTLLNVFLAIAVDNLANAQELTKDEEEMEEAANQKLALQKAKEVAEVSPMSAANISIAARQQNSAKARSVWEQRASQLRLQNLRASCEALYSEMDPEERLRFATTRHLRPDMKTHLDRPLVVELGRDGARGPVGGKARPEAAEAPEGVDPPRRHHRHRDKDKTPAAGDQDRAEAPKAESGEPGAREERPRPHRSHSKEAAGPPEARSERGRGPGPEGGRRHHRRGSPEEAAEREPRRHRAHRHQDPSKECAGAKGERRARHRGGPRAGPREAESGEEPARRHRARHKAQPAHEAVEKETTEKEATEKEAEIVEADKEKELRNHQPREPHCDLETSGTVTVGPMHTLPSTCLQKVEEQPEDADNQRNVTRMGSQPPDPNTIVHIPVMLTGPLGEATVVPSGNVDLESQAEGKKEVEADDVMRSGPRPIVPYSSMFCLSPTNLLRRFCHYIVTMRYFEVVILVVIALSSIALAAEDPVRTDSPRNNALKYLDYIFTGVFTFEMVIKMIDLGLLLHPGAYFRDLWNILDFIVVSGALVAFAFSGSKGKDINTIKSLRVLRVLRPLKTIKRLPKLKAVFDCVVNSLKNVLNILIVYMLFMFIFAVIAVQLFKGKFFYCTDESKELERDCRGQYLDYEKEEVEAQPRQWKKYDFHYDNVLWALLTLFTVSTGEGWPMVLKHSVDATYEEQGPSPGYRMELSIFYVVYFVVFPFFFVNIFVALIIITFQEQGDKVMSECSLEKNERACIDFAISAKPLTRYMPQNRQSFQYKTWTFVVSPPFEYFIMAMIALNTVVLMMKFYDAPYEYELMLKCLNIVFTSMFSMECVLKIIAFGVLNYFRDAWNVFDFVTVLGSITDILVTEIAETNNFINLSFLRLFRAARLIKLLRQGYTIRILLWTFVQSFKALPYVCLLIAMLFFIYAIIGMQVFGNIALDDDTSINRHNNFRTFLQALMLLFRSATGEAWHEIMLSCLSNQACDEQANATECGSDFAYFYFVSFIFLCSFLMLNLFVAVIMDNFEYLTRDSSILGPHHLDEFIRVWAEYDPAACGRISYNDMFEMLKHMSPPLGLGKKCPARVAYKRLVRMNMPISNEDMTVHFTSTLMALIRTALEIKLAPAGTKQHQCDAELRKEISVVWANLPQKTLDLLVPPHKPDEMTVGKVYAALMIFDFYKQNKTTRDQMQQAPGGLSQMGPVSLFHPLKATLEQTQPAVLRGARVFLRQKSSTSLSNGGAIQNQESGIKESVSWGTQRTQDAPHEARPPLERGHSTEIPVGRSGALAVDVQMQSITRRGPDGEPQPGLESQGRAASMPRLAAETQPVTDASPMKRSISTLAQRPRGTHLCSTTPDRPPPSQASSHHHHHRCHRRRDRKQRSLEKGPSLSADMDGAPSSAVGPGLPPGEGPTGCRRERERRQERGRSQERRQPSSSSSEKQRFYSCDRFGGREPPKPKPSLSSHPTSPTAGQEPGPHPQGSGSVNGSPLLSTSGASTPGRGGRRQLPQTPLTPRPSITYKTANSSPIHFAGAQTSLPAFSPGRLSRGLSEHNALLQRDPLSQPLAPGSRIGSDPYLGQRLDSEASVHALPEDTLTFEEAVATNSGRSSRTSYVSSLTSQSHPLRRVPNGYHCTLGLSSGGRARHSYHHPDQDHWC
Chain of N-type calcium channel alpha-1b/alpha2delta-1/beta-1b (P54289 25-956 partner limits assumed): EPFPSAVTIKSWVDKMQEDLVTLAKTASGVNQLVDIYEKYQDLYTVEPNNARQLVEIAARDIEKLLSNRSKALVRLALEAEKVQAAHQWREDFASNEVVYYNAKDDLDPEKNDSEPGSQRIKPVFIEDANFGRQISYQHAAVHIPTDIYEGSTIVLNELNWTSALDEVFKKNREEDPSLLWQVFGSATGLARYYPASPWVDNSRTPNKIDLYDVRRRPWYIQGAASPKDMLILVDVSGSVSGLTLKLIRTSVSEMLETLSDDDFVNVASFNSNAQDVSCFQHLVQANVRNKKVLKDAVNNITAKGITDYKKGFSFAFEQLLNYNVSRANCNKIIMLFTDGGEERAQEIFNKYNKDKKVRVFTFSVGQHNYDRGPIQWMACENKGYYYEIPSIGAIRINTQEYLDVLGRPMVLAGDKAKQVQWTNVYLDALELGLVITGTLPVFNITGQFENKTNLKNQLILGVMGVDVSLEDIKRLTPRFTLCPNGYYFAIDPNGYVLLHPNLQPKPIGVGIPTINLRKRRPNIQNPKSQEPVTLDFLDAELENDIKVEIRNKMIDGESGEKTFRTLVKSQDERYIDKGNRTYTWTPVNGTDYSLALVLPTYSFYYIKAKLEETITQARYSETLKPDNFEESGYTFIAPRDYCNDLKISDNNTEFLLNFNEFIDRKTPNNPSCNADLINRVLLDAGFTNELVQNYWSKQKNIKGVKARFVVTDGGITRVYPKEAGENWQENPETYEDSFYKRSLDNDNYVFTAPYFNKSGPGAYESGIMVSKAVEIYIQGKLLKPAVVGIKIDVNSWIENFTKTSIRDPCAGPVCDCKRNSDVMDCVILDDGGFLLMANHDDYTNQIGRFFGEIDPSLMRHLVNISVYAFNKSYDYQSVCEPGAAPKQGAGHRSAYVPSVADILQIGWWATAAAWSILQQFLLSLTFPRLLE
Chain of N-type calcium channel alpha-1b/alpha2delta-1/beta-1b (P54289 957-1103 partner limits assumed): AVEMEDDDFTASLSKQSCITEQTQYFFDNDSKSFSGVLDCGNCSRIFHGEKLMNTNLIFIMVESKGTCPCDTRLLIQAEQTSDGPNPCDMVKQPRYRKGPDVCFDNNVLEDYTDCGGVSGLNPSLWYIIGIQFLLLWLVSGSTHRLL
Chain of N-type calcium channel alpha-1b/alpha2delta-1/beta-1b (Q02641 whole entry partner): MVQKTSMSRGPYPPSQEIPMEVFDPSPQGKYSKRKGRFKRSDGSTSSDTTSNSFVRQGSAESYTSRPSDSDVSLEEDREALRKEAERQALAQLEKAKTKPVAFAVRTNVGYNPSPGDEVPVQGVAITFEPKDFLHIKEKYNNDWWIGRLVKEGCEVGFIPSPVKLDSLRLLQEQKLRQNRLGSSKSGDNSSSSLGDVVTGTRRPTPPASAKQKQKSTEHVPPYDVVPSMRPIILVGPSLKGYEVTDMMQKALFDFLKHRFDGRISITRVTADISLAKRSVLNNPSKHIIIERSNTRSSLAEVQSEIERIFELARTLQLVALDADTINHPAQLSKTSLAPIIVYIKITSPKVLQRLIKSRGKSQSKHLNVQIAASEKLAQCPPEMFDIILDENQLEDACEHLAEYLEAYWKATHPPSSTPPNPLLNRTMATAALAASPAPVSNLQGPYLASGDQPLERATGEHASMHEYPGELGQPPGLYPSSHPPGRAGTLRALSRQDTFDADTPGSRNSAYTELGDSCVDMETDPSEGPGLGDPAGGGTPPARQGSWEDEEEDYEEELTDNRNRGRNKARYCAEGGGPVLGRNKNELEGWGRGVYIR

[5] = Aqueous solubility at pH 7.4; assay type: physicochemical
Summary of the method: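 Thermodynamic equilibrium solubility following the OECD water solubility method. Quantification was by LC/MS/MS, interpolating saturation solubility from a regression calibration curve of standards.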

[6] = Cmax at Sprague-Dawley rat at 2 mg/kg, iv; assay type: ADME, organism-based; design: dose 2 mg/kg, route intravenous; details: in vivo
[7] = Oral bioavailability at Sprague-Dawley rat at 10 mg/kg; assay type: ADME, organism-based; details: in vivo; summary of the method: as §1
[8] = molecular target: T1, Voltage-dependent L-type calcium channel alpha1C/alpha2delta/beta1b (Homo sapiens, UniProt Q13936); assay: Inhibition of L type calcium channel alpha-1c/alpha-2-delta-1/beta-1b expressed in HEK293 cells in presence of -100 mV holding potential by whole-cell patch clamp method; assay type: cell-based
Summary of the method: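 Manual whole-cell patch clamp in HEK cells transiently expressing rat CaV2.2 (N-type) or CaV1.2 (L-type) with α2δ-1 and β1b. Barium currents (5 mM BaCl2 external, pH 7.2; Cs-methanesulfonate internal) were stepped from −100 mV to +10 mV, using 3–5 cells per compound. Estimated IC50 = [D]/((1/fr) − 1), calculated from a single concentration assuming 1:1 binding.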

[9] = tested on: Rattus norvegicus; assay: Analgesic activity in Sprague-Dawley rat assessed as inhibition of spinal nerve injury-induced thermal hyperalgesia at 30 mg/kg, po after 60-90 mins; assay type: functional; design: scale not given: the % may be the effect or the level left
Summary of the method: (§2)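 Chung spinal nerve ligation model in male Sprague-Dawley rats (200–300 g), operated under halothane. Dosing was a single 30 mg/kg oral dose in propylene glycol (3 ml/kg), n = 5–7, given after baseline testing. Mechanical allodynia was measured as von Frey paw-withdrawal threshold and thermal hyperalgesia by paw withdrawal. Testing ran at 30 min intervals to 120 min, and the value reported is maximum % activity.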

[10] = molecular target: T1, Voltage-dependent L-type calcium channel alpha1C/alpha2delta/beta1b; assay: Inhibition of L-type calcium channel alpha-1c/alpha-2-delta-1/beta-1b expressed in HEK293 cells by FLIPR method; assay type: cell-based
Summary of the method: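 HEK cells stably co-expressing CaV1.2 and Kir2.3 were loaded with Fluo-4 (45 min, 29 °C) and held in 30 mM KCl buffer (pH 7.4), giving a partially inactivated state. Calcium entry was evoked with 130 mM KCl stimulation buffer and fluorescence read for 3 min. An 8-point concentration series (0.003–10) was fitted with a logistic function.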

[11] = AUC (0 to 24 hrs) at Sprague-Dawley rat at 2 mg/kg, iv; assay type: ADME, organism-based; design: time < 24 hr, dose 2 mg/kg, route intravenous; details: plasma
[12] = Tmax at Sprague-Dawley rat at 10 mg/kg, po; assay type: ADME, organism-based; design: dose 10 mg/kg, route oral; details: in vivo; summary of the method: as §1
[13] = Half life at Sprague-Dawley rat at 10 mg/kg, po; assay type: ADME, organism-based; design: dose 10 mg/kg, route oral; details: in vivo; summary of the method: as §1
[14] = tested on: Rattus norvegicus; assay: Analgesic activity in Sprague-Dawley rat assessed as inhibition of spinal nerve injury-induced mechanical allodynia at 30 mg/kg, po after 60-90 mins; assay type: functional; design: scale not given: the % may be the effect or the level left; summary of the method: as §2

Cmax [1]: 518 nM | AUC(0-t) at 24 h [2]: 4.67 µM·h | half-life [3]: 5 h | IC50 [4]: 110 nM | solubility [5]: 0.14 µg/mL (≈ 0.265 µM) | Cmax [6]: 2540 nM | bioavailability [7]: 65% | IC50 [8]: 6600 nM | IC50 [10]: 1800 nM | AUC(0-t) at 24 h [11]: 1.44 µM·h | Tmax [12]: 5 h | half-life [13]: 4 h
Compound: O=C(CC(c1ccccc1)c1ccccc1)N1CCN(C(c2ccccc2)c2cccc(C(F)(F)F)c2)CC1 (centres undefined)
Activity [9]: 24.2% | Activity [14]: 2.6%
